Compound activity (PubChem)
Sampled rows, rich in hits. Any-hit rate of the full collection: about 1.7%.
STEP inh – STEP (human) phosphatase inhibition; P54829; recombinant STEP, OMFP fluorogenic substrate, fluorescence; inhibition, % at 20 µM; actives 0.25% (n = 360,000); AID 588621;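 active means inhibition at 20 µM, scaled per plate between control wells, above about 37%, limit read from the data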;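 further: 0% = DMSO with enzyme and substrate and 100% = substrate only without enzyme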
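material = STEP tyrosine phosphatase | reagent = fluorogenic phosphatase substrate OMFP at 25 µM final | doses = single compound dose of 20 µM, 1% DMSO final | schedule = 20 min reaction, room temperature, in the dark | measured by = fluorescence, 480/540 nm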
Scp1 inh – inhibitors of human Scp-1 phosphatase; Q9GZU7; Recombinant Scp1, phosphopeptide, malachite green phosphate absorbance; inhibition, % at 20 µM; actives 0.88% (n = 340,000); AID 493091;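 active means inhibition above about 50% at 20 µM, limit read from the data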;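 further: plate controls were DMSO wells with enzyme for no effect and wells lacking enzyme for full effect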
Target sequence (Q9GZU7 76-261 limits assumed): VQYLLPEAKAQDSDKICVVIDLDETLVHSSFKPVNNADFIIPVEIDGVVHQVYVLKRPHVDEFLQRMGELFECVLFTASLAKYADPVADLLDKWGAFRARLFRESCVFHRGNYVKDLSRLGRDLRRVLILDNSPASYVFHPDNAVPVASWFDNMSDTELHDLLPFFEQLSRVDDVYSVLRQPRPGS
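System: SCP-1 catalytic domain; Reagent: Phospho 17-mer peptide substrate; Doses: one concentration, 20 µM, with 1.0% DMSO; Incubation: 45 min room-temperature reaction, 5 min colour, 30 min stabiliser; Signal: Phosphate-binding colour reagent, absorbance read at 630 nm.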
DNMT1 block – inhibitors of human DNMT1; P26358; DNMT1 molecular beacon, Hinp1I cleavage, fluorescence; inhibition (reported as % activation of signal), % at 10 µM; actives 0.83% (n = 360,000); AID 588458; in the data active means inhibition above about 50%
LMPTP inh – LMPTP (human) inhibition | P24666 | recombinant LMPTP-A, OMFP fluorogenic substrate, fluorescence intensity | inhibition, % at 20 µM | actives 0.22% (n = 360,000) | AID 651560;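 active means compounds that cut the enzyme signal by at least half of the control window in the single-dose screen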;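 further: plate controls were DMSO wells with enzyme plus substrate for no effect and substrate without enzyme for full effect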
Target sequence (P24666 whole entry, looked up): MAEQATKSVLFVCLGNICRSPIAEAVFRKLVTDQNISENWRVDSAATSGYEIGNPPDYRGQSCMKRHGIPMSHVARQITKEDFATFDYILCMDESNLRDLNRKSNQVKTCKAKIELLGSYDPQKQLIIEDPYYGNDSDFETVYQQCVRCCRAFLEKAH
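Test system: LMPTP-A, protein tyrosine phosphatase of low molecular weight; Input: 0.625 nM enzyme; Incubation: 50 min dark incubation at room temperature; Signal: endpoint fluorescence intensity from OMFP dephosphorylation; Read-out basis: % inhibition versus control wells.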
SUMO1 PPI mod – modulators of human SUMO1-mediated protein-protein interactions; inhibition, % at 20 µM; P63165; actives 0.33% (n = 360,000); SUMO1 binding to a labelled peptide, TR-FRET, 1 h; in the data active means inhibition above about 37%
Target sequence (P63165 whole entry, looked up): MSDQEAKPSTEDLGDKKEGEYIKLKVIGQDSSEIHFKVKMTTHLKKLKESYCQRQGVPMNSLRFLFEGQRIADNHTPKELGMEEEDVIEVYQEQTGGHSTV
Numbers without * were called inactive; . = no result given.

SMILES | STEP inh | Scp1 inh | DNMT1 block | LMPTP inh | SUMO1 PPI mod
Fc1ccccc1-c1nc(NCCCN2CCOCC2)c2ccccc2n1 | -4 | -3 | 1 | 51* | 0
COC(=O)c1cc(C)nc2c1C(=O)C(=O)C=C2N1CCOCC1 | 11 | 6 | 97* | 21 | 79*
O=[N+]([O-])c1ccc2c(c1)CO[C@@]21O[C@H](CCO)C[C@H](O)[C@H]1O | -1 | . | 11 | -1 | -10
O=C(CCc1nnc2n(Cc3ccc(Cl)cc3)c(=O)c3ccccc3n12)N1CCN(c2ccccn2)CC1 | 8 | 5 | -4 | 64* | -1
N#Cc1c(N)nc2c(c1N)CC(COc1ccccc1)O2 (stereo unspecified) | -8 | 1 | 1 | -2 | 2
O=C(c1ccc(CSc2nc3ccncc3[nH]2)cc1)N1CCN(c2cccc(Cl)c2)CC1 | 6 | -9 | -10 | 66* | 9
CC(C)[C@H](NC(=O)c1ccc([N+](=O)[O-])cc1Cl)C(=O)N1CCN(C/C=C/c2ccccc2)CC1 | -2 | -7 | -2 | 0 | -33
Cc1noc(C)c1S(=O)(=O)Nc1ccc2c(c1)C(=O)N([C@H](C)CO)C[C@H](C)[C@@H](CN(C)C(=O)Nc1ccc3c(c1)OCO3)O2 | -3 | 76* | 12 | -1 | 1
CNc1ccc(Br)cc(C(=O)/C=C/c2ccc(Cl)cc2Cl)c1=O | 5 | 0 | 67* | 33 | 19
O=C(c1ccc(Br)cc1)N1CCN(Cc2ccccc2)CC1 | 2 | -2 | -1 | -2 | 1
COC(=O)c1cccc(Nc2nc(-c3ccncc3)nc3ccccc23)c1 | 13 | -2 | -6 | 6 | 61*
Cc1cc(=O)oc2cc(NC(=O)c3ccccc3OC(F)F)ccc12 | 0 | -4 | -9 | 1 | 1
O=C1NN(c2ccccc2)C(=O)/C1=C\c1ccc(-c2cc([N+](=O)[O-])ccc2O)o1 | 46* | 87* | 23 | 84* | -1
CCC(C)C(N)C(=O)N1CCCC1C(=O)NC(C(=O)O)C(C)CC (stereo unspecified) | 2 | -9 | -1 | 0 | 3
O=C1/C(=C/c2ccco2)CCc2ccccc21 | 1 | -10 | -4 | 0 | -19
CSc1cccc(NC(=S)NC(=O)CCc2ccccc2)c1 | 4 | -20 | -1 | 3 | 38*
COCCCOc1ccnc(CS(=O)c2nc3ccccc3[nH]2)c1C (stereo unspecified) | 74* | 14 | -4 | 1 | 1
COCCNc1nc(NCc2cnc(C)cn2)c2sccc2n1 | 2 | . | -2 | 53* | -8
CCC(C)Nc1nc(-c2ccc3c(c2)NC(=O)CO3)cs1 (stereo unspecified) | -2 | 7 | -6 | 48* | 0
COc1ccc(NC(=O)CNC(=O)CC23CC4CC(CC(C4)C2)C3)c(OC)c1 | 0 | -6 | -3 | 0 | -1
O=C(NC1CCCCC1)c1nc(C2CCNCC2)oc1-c1ccccc1 | 0 | . | 6 | -2 | 1
CCCc1ccc(C(=O)NNc2cc(Cl)ccc2Cl)cc1 | -2 | -11 | 4 | 4 | 0
CSc1ncccc1C(=O)OCC(=O)N(C)c1c(N)n(Cc2ccccc2)c(=O)[nH]c1=O | -1 | -3 | 3 | 0 | 4
CCOC(=O)C12CNC(=O)C(C(=O)OCC)(CNC1=O)C2 | 3 | 6 | 1 | 0 | 40*
Cc1ccc(OCc2ccc(C(=O)O)o2)cc1C | 2 | 30 | 2 | -3 | -5
SMILES | STEP inh | Scp1 inh | DNMT1 block | LMPTP inh | SUMO1 PPI mod
Nc1nn(-c2cccc(F)n2)cc1-c1ccccc1 | -1 | -3 | 2 | 1 | 47*
COc1ccc(CCn2c(C3CCCCC3)nc3c(c(=O)c4ccccc4n3C)c2=O)cc1 | 98* | 1 | 7 | 104* | 34
CC(=O)c1ccc(-c2ccc(/C=C(/Sc3n[nH]c(C)n3)C(=O)O)o2)cc1 | -4 | 30 | 1 | 2 | 9
CCC1(C)Cc2c(sc(NC(=S)NC(=O)c3ccccc3)c2C#N)CO1 (stereo unspecified) | 1 | -3 | -5 | 52* | -5
COCCNc1nc(NCc2ccccc2OC)c2sccc2n1 | 0 | . | -2 | 46 | 0
C=CCN=C1N[C@@H](c2ccccc2)C(C(=O)OC)=C(C)N1CCOC | -1 | 19 | 3 | -1 | 4
O=c1oc2c(O)c(O)cc3c(=O)oc4c(O)c(O)cc1c4c23 | 99* | 96* | 88* | 86* | 94*
C/C(=N\NS(=O)(=O)c1ccc(Cl)c([N+](=O)[O-])c1)c1ccc(C)o1 | 1 | -2 | 23 | 55* | -3
Cc1ccccc1Nc1nn2c(=O)c3ccccc3nc2s1 | 2 | -20 | -5 | 1 | 22
CCSc1ccc(C(=O)NCC(=O)O)cc1 | -3 | -3 | 1 | 0 | -3
C[C@@H]1CN([C@H](C)CO)C(=O)CCCn2nncc2CO[C@@H]1CN(C)C(=O)c1cc(-c2ccccc2)on1 | 3 | . | 4 | 6 | -1
CCOC(=O)C1CCN(C(=O)c2ccc3c(=O)n4nc(Nc5ccccc5)sc4nc3c2)CC1 | -1 | . | -6 | 0 | 7
Cc1[nH]n(-c2ccccc2)c(=S)c1C=Nc1ccc([N+](=O)[O-])cc1 | -4 | 74* | 6 | -2 | -7
O=C(CCl)Nc1ccc(-c2ccccc2)cc1 | -1 | -6 | 5 | 0 | 56*
C[C@H](NC(=O)CC[C@H]1O[C@@H](n2ccc(=O)[nH]c2=O)[C@H](O)[C@@H]1O)C(=O)O | 1 | . | 0 | -4 | -2
CCOC(=O)c1ccc2c(c1)[n+](CC)c(C)n2-c1ccccc1 | 6 | 11 | 0 | -2 | 2
COC(=O)C1=C(C)N(Cc2ccccc2)C(=NCc2ccccc2)N[C@H]1c1cccc(F)c1 | 0 | 0 | 3 | 0 | -18
CC(OC(=O)CCN1C(=O)C2CC=CCC2C1=O)C(=O)c1ccc(F)cc1 (stereo unspecified) | 0 | -6 | -1 | -2 | 1
CCN1CCc2c(sc(NC(=S)NC(=O)c3ccccc3)c2C#N)C1 | -3 | 9 | -5 | 58* | -1
Cc1ccc(NC(=O)CN2C(=O)N/C(=C/c3cccn3-c3ccc(C(=O)O)cc3)C2=O)cc1 | 97* | 93* | 107* | 50* | 49*
O=S(=O)(O)c1cc(O)c2ccc(Nc3ccccc3)cc2c1 | 99* | 99* | 100* | 93* | 83*
CN1/C(=C/C=C/c2n(C)c3cc([N+](=O)[O-])c([N+](=O)[O-])cc3[n+]2C)C(C)(C)c2ccccc21 | 24 | . | 6 | 58* | -16
Cn1c(SCC(=O)O)nnc1-c1cccc(NC(=O)c2cccc3ccccc23)c1 | 2 | -1 | -1 | -4 | 1
Cc1ccc(S(=O)(=O)NC(=O)C2(C)CCN2C(=O)Cc2cc(F)ccc2F)nc1 (stereo unspecified) | 1 | . | 3 | -1 | 3
